Measured values reported in paper PMC9357092 (Clinical Cancer Research, 2022).
Where “and” joins values, the source holds several entries; their conditions need not be identical. Identical values can stand only once. Like-named read-outs stand apart in the source and are kept apart here.

Legend:
[1] = In vitro metabolism in pooled human intestine microsomes; assay type: in vitro ADME
How it was run: (§1)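 Test compound (0.5 to 50 μmol/L) incubated with pooled human microsomes (0.4 mg/mL) at 37°C for 30 minutes. Overall drug disappearance velocity plotted against initial concentration and fitted to the Michaelis–Menten equation by nonlinear regression. Intrinsic clearance was taken as Vmax/Km.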

[2] = Binding to human plasma proteins; assay type: in vitro ADME; settings: pooled human plasma
[3] = Binding to human brain tissue; assay type: in vitro ADME; settings: pooled human brain tissue
[4] = Observed clinical plasma, CSF and brain metastasis pharmacokinetics in patients; assay type: in vivo, human
[5] = In vitro metabolism in pooled human liver microsomes; assay type: in vitro ADME
How it was run: as §1

[6] = Bidirectional transwell permeability, parental MDCKII monolayer; assay type: in vitro ADME; settings: dog, MDCK, pH 7.4, Intrinsic passive transcellular permeability (Papp,A-B/λ), unbound and unionized drug
[7] = tested on: HER2-positive breast cancer; settings: cited from earlier work; for Cumulative incidence of intervention for CNS metastases: NALA phase III, each drug plus capecitabine, P = 0.043; for CNS objective response rate, monotherapy: pretreated HER2-positive breast cancer patients with progressive brain metastases
[8] = Blood-to-plasma partition ratio; assay type: in vitro ADME; settings: blood and plasma
[9] = Whole-body-4Brain PBPK model simulation of plasma and CNS pharmacokinetics; parameters: species or system human; settings: PBPK input; for fa: assigned based on observed data; for Ka: first-order absorption rate constant; for Ka / Lag time: observed
[10] = parameters: species or system human; settings: IVIVE predicted
HER2 kinase = settings: read-out: IC50 for inhibition of HER2 kinase; ADP-Glo assay; cited from earlier work
[11] = cited from earlier work; for Observed CSF concentration (mean) / Observed CSF Kp,uu, geometric mean: 13 patients; for Observed CSF concentration (mean): 300 mg twice daily with trastuzumab and capecitabine, 2-5 hours postdosing

Compound | microsomal CLint [1] | fraction unbound [2] | fraction unbound [3] | microsomal CLint [5] | Papp A→B at 1 h, 1 μmol/L [6] | Cumulative incidence of intervention for CNS metastases [7] | CNS objective response rate, monotherapy [7] | blood plasma ratio [8] | fa [9] | Ka [9] | Lag time [9] | Ratio of BBB passive clearance (PSB) to active efflux clearance (CLefflux,BBB) [10] | IC50 (HER2 kinase) | also measured
CS(=O)(=O)CCNCc1ccc(-c2ccc3ncnc(Nc4ccc(OCc5cccc(F)c5)c(Cl)c4)c3c2)o1 [lapatinib] | 5.66 µL/min/mg | 0.014 | 0.0004 | 22.8 µL/min/mg | 4.14 ×10⁻⁶ cm/s | 29.2% | 6% |  |  |  |  |  |  | Estimated CSF Kp,uu from observed data ([4]; two patients, assuming fraction unbound in plasma 0.014, data of ref 27): 0.092; CNS response rate, combined with stereotactic radiosurgery [7]: 75%; CNS response rate, combined with whole-brain radiation therapy [7]: 79%
CCOc1cc2ncc(C#N)c(Nc3ccc(OCc4ccccn4)c(Cl)c3)c2cc1NC(=O)/C=C/CN(C)C [neratinib] | 24.6 µL/min/mg | […] | 0.004 | 39 µL/min/mg | […] | 22.8% | 8% | […] | 0.2 | 0.25 | 0.8 h | […] | […] | Observed total plasma concentration ([11]; 2 patients, 240 mg once daily): […]; Unbound plasma concentration corresponding to observed total ([4]; 2 patients, assuming fraction unbound in plasma 0.007, data of ref 28): 0.43 nM and 0.67 nM; Disease-free survival vs placebo, HR ([7]; ExteNET, 240 mg once daily, 1 year, 95% CI 0.46-0.84): 0.63; Cumulative incidence of CNS metastases vs placebo ([7]; ExteNET, 240 mg once daily, 1 year): no statistically significant difference; Time to CNS metastases, hazard ratio ([7]; NEfERT-T, neratinib plus paclitaxel vs trastuzumab plus paclitaxel, 95% CI 0.26-0.78): […]; Incidence of symptomatic or progressive CNS recurrence ([7]; NEfERT-T, neratinib plus paclitaxel vs trastuzumab plus paclitaxel): 8.3%
Cc1cc(Nc2ncnc3ccc(NC4=NC(C)(C)CO4)cc23)ccc1Oc1ccn2ncnc2c1 [tucatinib] | 4.5 µL/min/mg | 0.03 | 0.015 | 41.8 µL/min/mg | 13.3 ×10⁻⁶ cm/s |  |  | 0.93 | 0.5 | 0.8 | 0.6 h | 0.83 | 6.9 nM | Observed CSF concentration (mean) ([11]; cycle 1 day 1): 10.9 nmol/L; Observed CSF concentration (mean) ([11]; cycle 2 day 1): 21.6 nmol/L; Observed CSF Kp,uu, geometric mean ([11]; cycle 1 day 1): 0.51; Observed CSF Kp,uu, geometric mean ([11]; cycle 2 day 1): 0.76; Risk of intracranial progression or death, HR ([7]; HER2CLIMB, tucatinib added to trastuzumab and capecitabine, 95% CI 0.22-0.48): 0.32; Risk of death, HR ([7]; HER2CLIMB, tucatinib added to trastuzumab and capecitabine, 95% CI 0.40-0.85): 0.58
